# According to ChEMBL document CHEMBL5143652, “Quinazolinones as allosteric fourth-generation EGFR inhibitors for the treatment of NSCLC” (Bioorg Med Chem Lett, 2022):
# Active and inactive are the calls of the source. The rule behind the calls is not given here.
# Legend:
# BaF3 [1] = assay: Antiproliferative activity against mouse BaF3 cells harboring EGFR L858R/T790M/C797S triple mutant assessed as inhibition of cell growth; assay type: functional, cell-based
# Method in brief: (§1)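 Ba/F3 proliferation assay with the compound alone (single-agent readout, no cetuximab). Cellular IC50 is reported in μM.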
# BaF3 [2] = assay: Antiproliferative activity against mouse BaF3 cells harboring EGFR L858R/T790M double mutant assessed as inhibition of cell growth; assay type: functional, cell-based; method in brief: as §1
# BaF3 [3] = assay: Antiproliferative activity against mouse BaF3 cells harboring EGFR L858R/T790M double mutant assessed as inhibition of cell growth in presence of cetuximab; assay type: functional, cell-based
# Method in brief: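 Ba/F3 proliferation assay, second readout: cells co-treated with cetuximab to prevent EGFR dimer formation. Cellular IC50 is reported in μM.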
# [4] = molecular target: Epidermal growth factor receptor (Homo sapiens, UniProt P00533, L858R/T790M); assay: biochemical
# [5] = Half life in mouse at 3 mg/kg, iv; assay type: ADME, organism-based; details: in vivo
# [6] = Volume of distribution at steady state in mouse at 3 mg/kg, iv or 20 mg/kg, po; assay type: ADME, organism-based; details: in vivo, read-out: Vdss
# [7] = AUC (0 to 8 hrs) in mouse at 3 mg/kg, iv or 20 mg/kg, po; assay type: ADME, organism-based; design: dose 3 mg/kg, route iv; details: in vivo
# [8] = Clearance in mouse at 3 mg/kg, iv; assay type: ADME, organism-based; details: in vivo
# [9] = Oral bioavailability in mouse at 20 mg/kg; assay type: ADME, organism-based; details: in vivo
# NCI-H1975 [10] = assay: Antitumor activity against human NCI-H1975 cells harboring EGFR L858R/T790M mutant xenografted in rat assessed as tumor growth inhibition at 50 mg/kg, po administered once daily for 20 days and measured on 35 day; assay type: functional, organism-based
# NCI-H1975 [11] = assay: Antitumor activity against human NCI-H1975 cells harboring EGFR L858R/T790M mutant xenografted in rat assessed as slower regrowth of tumor at 50 mg/kg, po administered once daily for 20 days and measured on 35 day
# [12] = Oral bioavailability in rat at 10 mg/kg; assay type: ADME, organism-based; details: in vivo
# NCI-H1975 [13] = assay: Antitumor activity against human NCI-H1975 cells harboring EGFR L858R/T790M mutant xenografted in rat assessed as slower regrowth of tumor at 50 mg/kg, po administered once daily for 20 days and measured on 35 day; assay type: functional, organism-based
# NCI-H1975 [14] = assay: Antitumor activity against human NCI-H1975 cells harboring EGFR L858R/T790M mutant xenografted in rat assessed as tumor growth inhibition at 25 mg/kg, po administered once daily for 20 days and measured on 35 day; assay type: functional, organism-based
# [15] = Half life in rat at 1 mg/kg, iv; assay type: ADME, organism-based; details: in vivo
# [16] = Clearance in rat at 1 mg/kg, iv; assay type: ADME, organism-based; details: in vivo
# Sequence of Epidermal growth factor receptor (P00533 25-1210 T790M/L858R limits assumed): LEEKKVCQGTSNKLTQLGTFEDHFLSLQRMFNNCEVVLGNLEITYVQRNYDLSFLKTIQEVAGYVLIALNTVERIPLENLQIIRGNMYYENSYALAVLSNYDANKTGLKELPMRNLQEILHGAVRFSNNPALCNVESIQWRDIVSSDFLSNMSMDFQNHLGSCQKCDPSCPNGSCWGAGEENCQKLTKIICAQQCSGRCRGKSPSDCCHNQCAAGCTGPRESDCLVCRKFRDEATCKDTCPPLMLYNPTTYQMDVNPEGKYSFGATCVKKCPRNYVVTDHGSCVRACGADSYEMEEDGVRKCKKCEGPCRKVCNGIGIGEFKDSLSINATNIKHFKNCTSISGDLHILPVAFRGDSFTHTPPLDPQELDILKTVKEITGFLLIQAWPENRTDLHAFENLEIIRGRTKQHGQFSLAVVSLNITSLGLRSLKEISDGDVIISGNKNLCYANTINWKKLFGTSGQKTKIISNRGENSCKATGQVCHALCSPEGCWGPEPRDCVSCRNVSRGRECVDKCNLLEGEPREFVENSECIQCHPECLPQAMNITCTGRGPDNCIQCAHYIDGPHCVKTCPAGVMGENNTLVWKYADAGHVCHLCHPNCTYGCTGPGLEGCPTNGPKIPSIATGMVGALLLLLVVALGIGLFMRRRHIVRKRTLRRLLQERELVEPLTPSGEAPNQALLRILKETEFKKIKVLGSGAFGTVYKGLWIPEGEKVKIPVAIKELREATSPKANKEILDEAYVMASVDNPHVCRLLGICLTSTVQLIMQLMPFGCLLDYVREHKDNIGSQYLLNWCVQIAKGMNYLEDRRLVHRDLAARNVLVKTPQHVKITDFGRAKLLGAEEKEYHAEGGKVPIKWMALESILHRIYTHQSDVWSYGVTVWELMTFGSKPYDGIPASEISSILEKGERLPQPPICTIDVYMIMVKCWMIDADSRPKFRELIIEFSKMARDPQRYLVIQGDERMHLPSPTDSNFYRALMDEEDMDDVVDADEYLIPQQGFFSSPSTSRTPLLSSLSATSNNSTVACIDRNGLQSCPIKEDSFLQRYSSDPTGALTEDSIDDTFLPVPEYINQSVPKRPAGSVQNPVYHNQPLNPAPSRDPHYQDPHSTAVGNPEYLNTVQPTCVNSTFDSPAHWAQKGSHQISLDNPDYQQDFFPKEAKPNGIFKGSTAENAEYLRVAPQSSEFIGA
Structure (SMILES),IC50 (BaF3 [1]),IC50 (BaF3 [2]),IC50 (BaF3 [3]),IC50 [4],further results
CN1CCC(c2ccc(-c3ccc4ncn(C(C(=O)Nc5nccs5)c5ccccc5)c(=O)c4n3)cc2)CC1 (configuration not stated),90 nM,1710 nM,16 nM,,
CN1CCN(c2ccc(-c3ccc4c(c3)C(=O)N(C(C(=O)Nc3nccs3)c3cccc(F)c3)CC4)cc2)CC1 (configuration not stated),,1600 nM,126 nM,6.8 nM,
O=C(Nc1nccs1)C(c1cc(F)ccc1O)N1Cc2ccc(-c3ccc(N4CCNCC4)cc3)cc2C1=O (configuration not stated),,610 nM,21 nM,,half-life [5]: 3 h; Vd [6]: 0.6 L/kg; AUC(0-t) [7]: 2520 ng·h/mL; clearance [8]: 5 mL/min/kg
CN1CCN(c2ccc(-c3ccc4c(=O)n(C(C(=O)Nc5nccs5)c5ccccc5)ncc4c3)cc2)CC1 (configuration not stated),,3460 nM,1670 nM,,
CN1CCC(c2ccc(-c3ccc4c(=O)n(C(C(=O)Nc5nccs5)c5ccccc5)ncc4c3)cc2)CC1 (configuration not stated),990 nM,1240 nM,,9.7 nM,
CN1CCC(c2ccc(-c3ccc4c(c3)C(=O)N(C(C(=O)Nc3nccs3)c3cccc(F)c3)C4)cc2)CC1 (configuration not stated),152 nM,1070 nM,20 nM,0.2 nM,half-life [5]: 3.1 h; F [9]: 4%; Vd [6]: 2.4 L/kg; AUC(0-t) [7]: 1000 ng·h/mL; clearance [8]: 13.9 mL/min/kg
CN1CCC(c2ccc(-c3ccc4c(c3)CCN(C(C(=O)Nc3nccs3)c3cccc(F)c3)C4=O)cc2)CC1 (configuration not stated),,1990 nM,,2.2 nM,
CN1CCN(c2ccc(-c3ccc4c(=O)n(C(C(=O)Nc5nccs5)c5ccccc5)ccc4c3)cc2)CC1 (configuration not stated),,1270 nM,62 nM,3.4 nM,
CN1CCC(c2ccc(-c3cnc4ncn(C(C(=O)Nc5nccs5)c5ccccc5)c(=O)c4c3)cc2)CC1 (configuration not stated),310 nM,1140 nM,23 nM,1.9 nM,
CN1CCC(c2ccc(-c3ccc4c(=O)n(C(C(=O)Nc5nccs5)c5ccccc5)cnc4c3)cc2)CC1 (configuration not stated),900 nM,2430 nM,225 nM,5.8 nM,
CN1CCC(c2ccc(-c3cc(F)c4ncn(C(C(=O)Nc5nccs5)c5ccccc5)c(=O)c4c3)cc2)CC1 (configuration not stated),150 nM,810 nM,10 nM,,
CN1CCN(c2ccc(-c3ccc4c(=O)n(C(C(=O)Nc5nccs5)c5ccccc5)cnc4c3)cc2)CC1 (configuration not stated),,2000 nM,375 nM,3.1 nM,
O=C(Nc1nccs1)C(c1cc(F)ccc1O)N1Cc2ccccc2C1=O (configuration not stated),,> 10000 nM,221 nM,,
CN1CCC(c2ccc(-c3ccc4ncn(C(C(=O)Nc5nccs5)c5ccccc5)c(=O)c4c3F)cc2)CC1 (configuration not stated),,,,,Activity (NCI-H1975 [10]): Active; Activity (NCI-H1975 [11]): Active; F [12]: 24%; Activity (NCI-H1975 [13]): Active; Activity (NCI-H1975 [14]): Active; t1/2 [15]: 3.5 h; clearance [16]: 30 mL/min/kg
CN1CCN(c2ccc(-c3ccc4cnn(C(C(=O)Nc5nccs5)c5ccccc5)c(=O)c4c3)cc2)CC1 (configuration not stated),,2160 nM,380 nM,10.3 nM,
CN1CCC(c2ccc(-c3ccc4c(c3)C(=O)N(C(C(=O)Nc3nccs3)c3cccc(F)c3)CC4)cc2)CC1 (configuration not stated),,1470 nM,99 nM,3.2 nM,
CN1CCN(c2ccc(-c3ccc4c(c3)C(=O)N(C(C(=O)Nc3nccs3)c3cccc(F)c3)C4)cc2)CC1 (configuration not stated),,1990 nM,,1.8 nM,
CN1CCC(c2ccc(-c3ccc4ncn(C(C(=O)Nc5nccs5)c5ccccc5)c(=O)c4c3)cc2)CC1 (configuration not stated),50 nM,780 nM,,,
CN1CCC(c2ccc(-c3ccc4cnn(C(C(=O)Nc5nccs5)c5ccccc5)c(=O)c4c3)cc2)CC1 (configuration not stated),440 nM,1540 nM,207 nM,,
CN1CCC(c2ccc(-c3ccc4c(c3)C(=O)N(C(C(=O)Nc3nccs3)c3cc(F)ccc3O)C4)cc2)CC1 (configuration not stated),,50 nM,6 nM,0.1 nM,half-life [5]: 2.3 h; F [9]: 15%; Vd [6]: 2.5 L/kg; AUC(0-t) [7]: 2400 ng·h/mL; clearance [8]: 15.7 mL/min/kg
CN1CCN(c2ccc(-c3ccc4ncn(C(C(=O)Nc5nccs5)c5ccccc5)c(=O)c4c3)cc2)CC1 (configuration not stated),,2320 nM,21 nM,0.9 nM,
CN1CCC(c2ccc(-c3ccc4c(=O)n(C(C(=O)Nc5nccs5)c5ccccc5)ccc4c3)cc2)CC1 (configuration not stated),500 nM,1280 nM,24 nM,1.2 nM,
CN1CCN(c2ccc(-c3ccc4c(c3)C(=O)N(C(C(=O)Nc3nccs3)c3ccccc3)C4)cc2)CC1 (configuration not stated),,2560 nM,43 nM,0.9 nM,
CN1CCN(c2ccc(-c3ccc4ccn(C(C(=O)Nc5nccs5)c5ccccc5)c(=O)c4c3)cc2)CC1 (configuration not stated),,1850 nM,,,
CN1CCC(c2ccc(-c3ccc4ccn(C(C(=O)Nc5nccs5)c5ccccc5)c(=O)c4c3)cc2)CC1 (configuration not stated),380 nM,1500 nM,70 nM,1.8 nM,
CN1CCN(c2ccc(-c3ccc4c(c3)C(=O)N(C(C(=O)Nc3nccs3)c3cc(F)ccc3O)C4)cc2)CC1 (configuration not stated),,490 nM,6 nM,0.3 nM,half-life [5]: 2.8 h; F [9]: 2%; Vd [6]: 1.8 L/kg; AUC(0-t) [7]: 1350 ng·h/mL; clearance [8]: 10.3 mL/min/kg
CN1CCC(c2ccc(-c3cc4c(=O)n(C(C(=O)Nc5nccs5)c5ccccc5)cnc4cc3F)cc2)CC1 (configuration not stated),280 nM,3000 nM,73 nM,1.4 nM,
